Results gathered from unrelated publications.
Lines come from different studies, so protocols differ.
P4HB: Protein disulfide-isomerase (P4HB, Homo sapiens, UniProt P07237)
NEU1: Sialidase-1 (NEU1, Homo sapiens, UniProt Q99519)
CTSL: Procathepsin L (CTSL, Homo sapiens, UniProt P07711)

Structure (SMILES)	target	test	quantity	value
O=C(O[C@@H]1Cc2c(O)cc(O)cc2O[C@H]1c1ccc(O)c(O)c1)c1cc(O)c(O)c(O)c1	P4HB	enzyme activity, inhibitor, fluorescence	IC50	> 20 µM
CC(C)(C)CC(=O)N[C@H]1[C@H]([C@H](O)[C@H](O)CO)OC(C(=O)O)=C[C@@H]1O	NEU1	enzyme activity, inhibitor	IC50	160 µM
COCCC(=O)N[C@@H](CCC(N)=O)C(=O)N[C@@H](Cc1ccccc1)C(=O)N[C@@H](CCCNC(=N)N)C(=O)c1nc2ccccc2s1	CTSL	cell-free assay	Ki	> 10 µM
OB1OCc2cc(F)ccc21	blaNDM-5 (Escherichia coli, UniProt G3K399)	enzyme activity, inhibitor	IC50	19.6 µM
CS(=O)(=O)N[C@@H](CCC(N)=O)C(=O)N[C@@H](Cc1ccccc1)C(=O)N[C@@H](CCCNC(=N)N)C(=O)c1nccs1	CTSL	cell-free assay	Ki	> 10 µM
[Cl][Cd][Cl]	Voltage-dependent P/Q-type calcium channel subunit alpha-1A (Homo sapiens, UniProt O00555)	ion current, inhibitor, patch clamp	IC50	4.2 µM
O=C(O)C1=C[C@H](O)[C@@H](n2cc(-c3ccc(-c4ccccc4)cc3)nn2)[C@H]([C@H](O)[C@H](O)CO)O1	NEU1	enzyme activity, inhibitor	IC50	> 500 µM
O=C(O)c1cc(O)c(O)c(O)c1	P4HB	enzyme activity, inhibitor, fluorescence	IC50	> 500 µM
